This note sets out measurements from the array DNA melting data of Ke et al. (doi:10.1101/2024.01.08.574731).

The nature of data set [1]: folding enthalpy; higher = less favourable; fluorescence melt of hairpins on a sequencing array, two-state fit. Conditions: sodium 0.088 M. The procedure, abridged:
(§1)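 In 50 mM Na-HEPES pH 8.0 containing 25 mM NaCl, hairpins from the library on a sequenced MiSeq flow cell were imaged for Cy3 fluorescence at 2.5 °C steps up to 60 °C, with Cy3 and quencher oligos annealed. After normalisation to pre-quench Cy3 and to control constructs, two-state fits with bootstrapping gave melting temperature and folding enthalpy. Four replicates were combined by inverse-variance weighting, and fitted temperatures were shifted up by 9.35 °C to match UV melts.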

A short description of data set [2]: melting temperature; fluorescence melt of hairpins on a sequencing array, two-state fit, raised by 9.35 °C to match UV melts. Conditions: sodium 0.088 M. The essentials:
as §1

In the case of GTTCAAGGAAACTTGGAC ((.((((....)))).)), in data set [1], the folding enthalpy was -20.7 kcal/mol. Further, the Tm in data set [2] came out at 43.7 °C.
For GATCGGATGTCCGATC ((((((....)))))), in that order: -38.2 kcal/mol and 56.8 °C.
For GCTGAGCGAAAGCCCTGC ((.(.((....)).).)), in that order: -17.7 kcal/mol and 42.5 °C.
Consider GTAGATGGAAACACCTAC ((((.((....)).)))), for which the folding enthalpy in data set [1] is -20.9 kcal/mol. Besides, in data set [2], the Tm amounted to 32.9 °C.
The like results for GATGTCCGAAAGGAAATC (((.(((....))).))) were, in that order, -24 kcal/mol and 43.6 °C.
For CGCGCGGAAACGCTGCG ((((((....))).))), the folding enthalpy in data set [1] was -26.9 kcal/mol. For the same sequence, the Tm in data set [2] is 57.1 °C.
For GGCCGCGAAAGCGCTGCC ((((((....)))..))), the folding enthalpy in data set [1] was -18.6 kcal/mol. Further, the Tm in data set [2] amounted to 56.5 °C.
For GTTTAGACGAAAGTCAAC (((..(((....)))))), in that order: -9.97 kcal/mol and 30.4 °C.
Turning to GATCTACTCTTAGATC ((((((....)))))), in data set [1], the folding enthalpy is -29.7 kcal/mol. For the same sequence, the Tm in data set [2] came out at 41.1 °C.
For the sequence GCGATATCTCGC ((((....)))), the folding enthalpy in data set [1] is -20.5 kcal/mol. Further, the Tm in data set [2] turned out to be 48.5 °C.
Regarding GGTCGGAAACGACC (((((....))))), the folding enthalpy in data set [1] is -32.3 kcal/mol. For the same sequence, the Tm in data set [2] is 68 °C.
The like results for GGTCAGACGAAAGTCACC (((..(((....)))))) were, in that order, -14.6 kcal/mol and 30.5 °C.
As to GTAGACGAAAGTCGGTAC ((((((....)))..))), in data set [1], the folding enthalpy was -11.8 kcal/mol. Also, the Tm in data set [2] is 34.6 °C.
For GCCTACGAAAGTATGGC ((((((....))).))), in data set [1], the folding enthalpy was -24.6 kcal/mol. Further, the Tm in data set [2] is 52.3 °C.
For GTACCCGAAAGGGGGTAC ((((((....)))..))), in that order: -18.1 kcal/mol and 49.6 °C.
As to GATCCGCTCCCGGATC ((((((....)))))), in data set [1], the folding enthalpy was -35.8 kcal/mol. Further, the Tm in data set [2] is 56.9 °C.
GACTTGGGAAACCGAGTC ((((.((....)).)))): the folding enthalpy in data set [1] was -45.3 kcal/mol. For the same sequence, the Tm in data set [2] came out at 49.5 °C.
GATCTACGCTTAGATC ((((((....)))))): the folding enthalpy in data set [1] was -35.4 kcal/mol. In addition, the Tm in data set [2] amounted to 43.4 °C.
The like results for ACGGAGAAATCCGT (((((....))))) were, in that order, -19 kcal/mol and 49.2 °C.
In the case of GATCAAGAGCTTGATC ((((((....)))))), in data set [1], the folding enthalpy is -38.2 kcal/mol. In data set [2], the Tm was 42.2 °C.
For GCGAACGAAAGTTACGC ((((((....))).))), in that order: -22.7 kcal/mol and 51.5 °C.
GCGAACCGTCGC ((((....)))): the folding enthalpy in data set [1] was -18.7 kcal/mol. Further, the Tm in data set [2] turned out to be 47.7 °C.
For GCCATCGAAAGATCGGC ((((((....))).))), in that order: -24.7 kcal/mol and 48.2 °C.
The like results for GATCAAATTATTGATC ((((((....)))))) were, in that order, -27.7 kcal/mol and 41.4 °C.
For GGATGAGCGAAAGCTTCC (((..(((....)))))), in that order: -11.4 kcal/mol and 39.4 °C.
With GGACCTCGAAAGAGTCC (((.(((....)))))), the folding enthalpy in data set [1] is -32.7 kcal/mol. In addition, the Tm in data set [2] was found to be 49.8 °C.
With GGATCCGAAAGGAAGTCC ((((((....)))..))), the folding enthalpy in data set [1] is -10.1 kcal/mol. Further, the Tm in data set [2] was 29.5 °C.
Regarding GGTATCGAAAGATGGACC ((((((....)))..))), in data set [1], the folding enthalpy is -15.2 kcal/mol. Also, the Tm in data set [2] turned out to be 28.9 °C.
For GTTTTGCGAAAGCAGAAC (((.(((....))).))), in that order: -29.9 kcal/mol and 51.4 °C.
The like results for GATCTTGCTTAAGATC ((((((....)))))) were, in that order, -38 kcal/mol and 44 °C.
GGAATCGAAAGATCTTCC ((((((....)))..))): in data set [1], the folding enthalpy was -20.9 kcal/mol. Moreover, the Tm in data set [2] came to 30.6 °C.
For GATCATGCCTATGATC ((((((....)))))), in data set [1], the folding enthalpy is -42.4 kcal/mol. Further, in data set [2], the Tm came out at 52.3 °C.
In the case of GGATTGGGAAACCAGTCC (((.(((....))).))), in data set [1], the folding enthalpy was -31.1 kcal/mol. The Tm in data set [2] amounted to 46.9 °C.
On to GCCTACCGAAAGGTTGGC (((.(((....))).))), for which the folding enthalpy in data set [1] is -35.4 kcal/mol. Also, the Tm in data set [2] was determined as 62.5 °C.
Consider GATCGTAGCGACGATC ((((((....)))))), for which the folding enthalpy in data set [1] was -38.9 kcal/mol. The Tm in data set [2] is 54.9 °C.
For GATCGGGCCCCCGATC ((((((....)))))), in that order: -43.2 kcal/mol and 59.6 °C.
For CCGTAGAAATACGG (((((....))))), in that order: -17.8 kcal/mol and 47.3 °C.
